Active and inactive are the calls of the source. The rule behind the calls is not given here.
Columns and labels:
[1] = molecular target: T1, Tyrosine-protein phosphatase non-receptor type 2 (Homo sapiens, UniProt P17706); assay: Inhibition of human N-terminal His6-tagged TCPTP catalytic domain (1 to 336 residues) expressed in Escherichia coli strain Rosetta2 (DE3) using DiFMUP as substrate preincubated for 10 mins followed by substrate addition and measured after 10 mins by fluorescence assay
T1 sequence (P17706 whole entry): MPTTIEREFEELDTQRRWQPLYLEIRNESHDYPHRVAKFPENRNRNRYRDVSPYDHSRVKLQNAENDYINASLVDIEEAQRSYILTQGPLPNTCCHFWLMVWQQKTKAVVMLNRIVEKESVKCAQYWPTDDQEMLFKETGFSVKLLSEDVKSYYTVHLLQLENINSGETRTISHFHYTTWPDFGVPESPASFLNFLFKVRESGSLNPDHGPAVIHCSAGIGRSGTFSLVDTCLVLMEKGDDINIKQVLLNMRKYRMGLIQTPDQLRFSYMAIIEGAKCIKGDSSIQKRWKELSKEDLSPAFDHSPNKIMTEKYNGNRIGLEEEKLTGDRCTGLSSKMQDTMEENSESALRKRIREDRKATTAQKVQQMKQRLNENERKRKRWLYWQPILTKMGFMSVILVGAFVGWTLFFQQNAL
In short: (§1)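 Tag-cleaved, SEC-purified enzyme at 1 nM, preincubated 10 min with compound at 15 concentrations from 0–500 μM (5% DMSO final) in 25 mM Bis-Tris propane pH 7.5, 50 mM NaCl, 2 mM EDTA. DiFMUP added at each construct's Km (10, 7, 10, 9 μM for PTP1B1−298, PTP1B1−393, TCPTP1−296, TCPTP1−336). Read ex 358/em 455 nm continuously 10 min at 37 °C; triplicate; log(inhibitor)-response fit.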

[2] = molecular target: T2, Tyrosine-protein phosphatase non-receptor type 1 (Homo sapiens, UniProt P18031); assay: Inhibition of human N-terminal His6-tagged PTP1B catalytic domain (1 to 393 residues) expressed in Escherichia coli strain Rosetta2 (DE3) using DiFMUP as substrate preincubated for 10 mins followed by substrate addition and measured after 10 mins by fluorescence assay; in short: as §1
T2 sequence (P18031 whole entry): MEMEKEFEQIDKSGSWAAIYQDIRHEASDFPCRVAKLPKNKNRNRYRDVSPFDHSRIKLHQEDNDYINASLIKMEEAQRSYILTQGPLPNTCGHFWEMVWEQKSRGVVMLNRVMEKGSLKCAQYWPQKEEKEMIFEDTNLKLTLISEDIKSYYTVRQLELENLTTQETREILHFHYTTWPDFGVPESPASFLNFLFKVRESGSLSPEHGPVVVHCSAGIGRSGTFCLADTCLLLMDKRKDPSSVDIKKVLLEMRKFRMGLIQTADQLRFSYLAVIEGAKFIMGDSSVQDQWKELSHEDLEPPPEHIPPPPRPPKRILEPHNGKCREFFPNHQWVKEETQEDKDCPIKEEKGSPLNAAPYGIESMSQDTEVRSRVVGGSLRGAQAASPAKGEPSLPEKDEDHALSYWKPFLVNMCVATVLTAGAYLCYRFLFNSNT

[3] = molecular target: T3, Tyrosine-protein phosphatase non-receptor type 1 (Homo sapiens) (UniProt P18031); assay: Inhibition of human N-terminal His6-tagged PTP1B catalytic domain (1 to 393 residues) expressed in Escherichia coli strain Rosetta2 (DE3) at 500 uM using DiFMUP as substrate preincubated for 10 mins followed by substrate addition and measured after 10 mins by fluorescence assay
T3 sequence (whole entry): T2 sequence (P18031 whole entry)

[4] = molecular target: T4, Tyrosine-protein phosphatase non-receptor type 2 (Homo sapiens) (UniProt P17706); assay: Inhibition of human N-terminal His6-tagged TCPTP catalytic domain (1 to 336 residues) expressed in Escherichia coli strain Rosetta2 (DE3) at 500 uM using DiFMUP as substrate preincubated for 10 mins followed by substrate addition and measured after 10 mins by fluorescence assay
T4 sequence (whole entry): T1 sequence (P17706 whole entry)

IC50 [1]	IC50 [2]	Compound	inhibition [3]	inhibition [4]
478 µM	910 µM	Nc1ccc(NC(=O)C(=O)O)cc1		
		CC1=C(CO)C(=O)O[C@@H]([C@@H](C)[C@H]2CC[C@H]3[C@@H]4C[C@H]5O[C@]56[C@@H](O)C=CC(=O)[C@]6(C)[C@H]4CC[C@]23C)C1	inactive	inactive
		Cc1c(O)c(O)cc2c1CC=C1[C@@]2(C)CC[C@@]2(C)[C@@H]3C[C@](C)(C(=O)O)CC[C@]3(C)CC[C@]12C	Active	Active

Source: ChEMBL document CHEMBL4371044, “Celastrol Promotes Weight Loss in Diet-Induced Obesity by Inhibiting the Protein Tyrosine Phosphatases PTP1B and TCPTP in the Hypothalamus” (J Med Chem, 2018)
